Data on one compound can be found in ChEMBL document CHEMBL4411297, “Discovery, synthesis and anti-atherosclerotic activities of a novel selective sphingomyelin synthase 2 inhibitor” (Eur J Med Chem, 2019).

Data set [1] is described as follows: Cmax in C57BL/6J mouse at 50 mg/kg/day, ig by HPLC-MS/MS analysis. Type of data set: ADME, organism-based. Further details: dose 50 mg/kg/day, route intragastric. The conditions noted are these: in vivo, po. An outline of the steps:
(§1)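 Male C57BL/6J mice, six to eight weeks old, about 20 g, fasted 12 h with free water. Given a single intragastric dose of 25, 50 or 100 mg/kg in 10% DMSO/30% PEG-100/0.9% NaCl. Blood taken retro-orbitally at 5 min to 8 h. Plasma protein-precipitated with methanol plus internal standard, then HPLC-MS/MS on a C18 column. Noncompartmental analysis, n = 6.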

Data set [2] in a line: MRT (0 to infinity) in C57BL/6J mouse at 100 mg/kg/day, ig by HPLC-MS/MS analysis. Type of data set: ADME, organism-based. The conditions noted are these: in vivo, po. The essentials: (§2)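 Male C57BL/6J mice (6–8 weeks, ~20 g), fasted 12 h, given a single intragastric dose of 25, 50 or 100 mg/kg in 10% DMSO/30% PEG/0.9% NaCl. Retro-orbital blood at 5 min to 8 h; plasma protein-precipitated with methanol plus internal standard, assayed by LC-MS/MS; noncompartmental analysis. Mean ± SD, n = 6.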

A short description of data set [3]: MRT (0 to infinity) in C57BL/6J mouse at 25 mg/kg/day, ig by HPLC-MS/MS analysis. The class given is ADME, organism-based. The conditions noted are these: in vivo, po. The essentials:
as §2

The target in data set [4] is T1, Phosphatidylcholine:ceramide cholinephosphotransferase 2 (Homo sapiens) (UniProt Q8NHU3).
T1 sequence (whole entry): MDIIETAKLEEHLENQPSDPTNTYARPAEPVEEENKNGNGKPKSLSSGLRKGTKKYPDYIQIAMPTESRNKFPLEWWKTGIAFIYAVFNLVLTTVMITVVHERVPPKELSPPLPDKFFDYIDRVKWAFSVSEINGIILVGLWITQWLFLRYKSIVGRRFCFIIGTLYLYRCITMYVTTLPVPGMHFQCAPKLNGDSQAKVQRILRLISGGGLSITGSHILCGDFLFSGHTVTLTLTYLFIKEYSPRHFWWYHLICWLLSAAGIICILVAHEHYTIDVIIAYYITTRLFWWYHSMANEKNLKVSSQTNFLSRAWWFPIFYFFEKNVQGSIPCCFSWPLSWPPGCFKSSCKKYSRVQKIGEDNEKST
Nature of the data set: (§3) Inhibition of purified SMS2 (unknown origin) using C6-NBD-Ceramide and DMPC as substrates preincubated for 5 mins followed by substrate addition and measured after 30 mins by TLC or HPLC method. The essentials:
(§4)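 Purified SMS1 or SMS2 in DDM detergent buffer; inhibitor in DMSO pre-incubated 5 min at room temperature, then C6-NBD-ceramide and DMPC added, 30 min at 37 °C; ethanol quench, TLC or HPLC read-out. Activity expressed as percent of no-inhibitor vehicle; IC50 from ten (SMS1) or eight (SMS2) concentrations, mean ± SD, n = 3.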

Data set [5] deals with T2, Phosphatidylcholine:ceramide cholinephosphotransferase 2 (Homo sapiens, UniProt Q8NHU3).
T2 sequence (Q8NHU3 whole entry): T1 sequence (whole entry)
The data set is described as §3. An outline of the steps:
as §4

Data set [6] addresses T3, Phosphatidylcholine:ceramide cholinephosphotransferase 2 (Mus musculus) (UniProt Q9D4B1).
T3 sequence (whole entry): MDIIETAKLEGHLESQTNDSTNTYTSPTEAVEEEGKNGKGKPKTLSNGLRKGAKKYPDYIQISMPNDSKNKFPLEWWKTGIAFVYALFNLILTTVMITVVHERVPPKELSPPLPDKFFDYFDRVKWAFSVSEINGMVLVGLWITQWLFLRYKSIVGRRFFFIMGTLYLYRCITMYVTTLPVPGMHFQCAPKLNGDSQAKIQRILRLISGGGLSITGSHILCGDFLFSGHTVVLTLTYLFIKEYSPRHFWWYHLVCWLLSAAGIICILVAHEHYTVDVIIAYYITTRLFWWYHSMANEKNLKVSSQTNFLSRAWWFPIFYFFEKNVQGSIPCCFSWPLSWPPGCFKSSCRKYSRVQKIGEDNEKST
Put plainly: Inhibition of SMS2 in C57BL/6J mouse bone marrow derived macrophages after 17 hrs.

Data set [7] relates to Mus musculus. Put plainly: Anti-atherosclerotic activity in apoE knockout mouse fed with western-type diet assessed as reduction in lymphocyte count at 12.5 mg/kg/day, ig for 7 weeks by flow cytometric analysis relative to control. Further details: scale not given: the % may be the effect or the level left. Type of data set: functional. An outline of the steps: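 ApoE KO mice started at 8 weeks old on Western-type diet for 6 weeks. Then dosed by gavage daily with vehicle, 12.5 or 40 mg/kg for 7 weeks with the diet continued, 10 mice per group. Blood single-cell suspensions stained with antibodies in PBS and analysed by flow cytometry. Mean ± SD, n = 5.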
(In general: Flow cytometry measures light scatter and fluorescence of single cells or particles in a stream.)

Data set [8] in a line: Half life in C57BL/6J mouse at 50 mg/kg/day, ig by HPLC-MS/MS analysis. The class given is ADME, organism-based. The conditions noted are these: in vivo, po. The essentials: as §1
Data set [9] is described as follows: Apparent volume of distribution during terminal phase in C57BL/6J mouse at 50 mg/kg/day, ig by HPLC-MS/MS analysis. The class given is ADME, organism-based. The conditions noted are these: in vivo, po, read-out: Vz/F. The essentials:
as §1

The nature of data set [10]: Ratio of drug level in liver to plasma in C57BL/6J mouse at 100 mg/kg/day, ig qd for 7 days measured on day 7. The class given is ADME, organism-based. The conditions noted are these: po. The essentials: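 C57BL/6J mice dosed intragastrically at 100 mg/kg once daily for 7 days; compound levels in liver and blood measured on day 7, n = 5.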
The test system of data set [11] is Mus musculus. Nature of the data set: Effect on plasma AST level in apoE knockout mouse fed with western-type diet at 12.5 to 40 mg/kg/day, ig for 7 weeks. Type of data set: ADME, organism-based. The conditions noted are these: in vivo, po, 1176 h. The essentials:
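ApoE KO mice on Western-type diet, dosed by gavage at 12.5 or 40 mg/kg/day for 7 weeks, n = 10. Blood collected at 20 weeks of age. Plasma SM measured by a previously reported method. ALT and AST read on an automated biochemical analyzer.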

Data set [12] can be described thus: Apparent volume of distribution during terminal phase in C57BL/6J mouse at 25 mg/kg/day, ig by HPLC-MS/MS analysis. Type of data set: ADME, organism-based. The conditions noted are these: in vivo, po, read-out: Vz/F. The essentials: as §1
Data set [13] can be described thus: MRT (0 to infinity) in C57BL/6J mouse at 50 mg/kg/day, ig by HPLC-MS/MS analysis. The conditions noted are these: in vivo, po. The class given is ADME, organism-based. An outline of the steps:
as §2

The target of data set [14] is T1, Phosphatidylcholine:ceramide cholinephosphotransferase 2 (Homo sapiens). Nature of the data set: Inhibition of SMS2 in human HuH7 cells assessed as down regulation of apoB secretion incubated for 17 hrs followed by further incubation for 2 hrs in presence of [35S]-methionine. Type of data set: cell-based. The essentials: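 Huh7 human hepatoma cells treated with inhibitor 17 h, then pulse-labeled with [³⁵S]-methionine for 2 h with vehicle or compound; secreted [³⁵S]-apoB in medium detected and quantified.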

Data set [15] in a line: Cmax in C57BL/6J mouse at 25 mg/kg/day, ig by HPLC-MS/MS analysis. The class given is ADME, organism-based. Further details: dose 25 mg/kg/day, route intragastric. The conditions noted are these: in vivo, po. The essentials: as §1
Data set [16] addresses T2, Phosphatidylcholine:ceramide cholinephosphotransferase 2. Put plainly: Inhibition of SMS2 (unknown origin) over-expressed in H5 insect cell lysate using C6-NBD-Ceramide and DMPC as substrates preincubated for 30 mins followed by substrate addition and measured after 2 hrs by TLC or HPLC method. The class given is subcellular.
Data set [17] deals with Mus musculus. Put plainly: Anti-atherosclerotic activity in apoE knockout mouse fed with western-type diet assessed as reduction in lesions in whole aorta at 12.5 to 40 mg/kg/day, ig for 7 weeks by oil-red O staining-based assay relative to control. Type of data set: functional, organism-based. An outline of the steps: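 ApoE KO mice fed Western-type diet, then given 12.5 or 40 mg/kg/day by gavage in 30% PEG-400/10% DMSO/0.9% NaCl for 7 weeks. Aortic root: H&E-stained 4 µm sections, mean lesion area from 6 sections per animal. Whole aorta: en face Oil Red O staining, percentage of area stained. Compared with vehicle, n = 10.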

Structures are written as SMILES.

As to `CCc1ccccc1COc1ccccc1C(=O)Nc1cccnc1`, the Cmax in [1] came out at 6120 ng/mL; in data set [15], 2530 ng/mL. In addition, the results for the MRT inf in [2], in data set [3] and in data set [13] were 2.57 h, 3.64 h and 2.28 h, respectively. The inhibition result in data set [4], in [6] and in data set [14] was “Dose-dependent effect” each time. Further, the values for the IC50 in data set [5] and in data set [16] were 91 nM and 880 nM, respectively. Also, the Activity with Mus musculus [7] is 21%; in the data set with Mus musculus [11], “Non-Toxic”; with Mus musculus [17], “Dose-dependent effect”. In [8], this compound gave a half-life of 1.83 h. Besides, the Vd/F was determined as 26.5 L in data set [9] and 51.4 L in data set [12]. Besides, the Kp at 168 h in [10] turned out to be 5.

Broadly, the Cmax is the maximum level reached in the sampled fluid or tissue. What is called MRT inf is a mean duration of stay, worked out from the concentration-time curve. A word on the IC50: it is the concentration that gives 50% inhibition. Usually half-life stands for the time needed for the level to fall by half in the phase considered. For orientation: Kp means tissue or fluid exposure divided by exposure in the circulation.
